Experimental data taken from publication PMC11532418 (Scientific Reports, 2024).

Columns and labels:
NIH/3T3 = test: MTT cytotoxic bioassay on normal cell line; type: cell-based; conditions: Mus musculus, NIH3T3, 72 h, read-out: IC50 ± SD
How it was run: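 NIH/3T3 fibroblasts were grown in high-glucose DMEM with 10% FBS and 1% penicillin-streptomycin under humidified 5% CO2. 1.0 × 10^4 cells/well were precultured for 16 h, then exposed for 72 h in fresh medium (reference drug at 1–200 µM). MTT (0.50 mg/ml final) was added for 4 h, and formazan was dissolved in DMSO. A570 − A630 gave % viability. IC50 is mean ± SD of three independent experiments.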

DPP4 enzyme [1] = molecular target: T1, DPP4 enzyme (Homo sapiens, UniProt P27487); test: biochemical; conditions: read-out: % DPP4 Enzyme Inhibition, at 20 µM
DPP4 enzyme [2] = molecular target: T1, DPP4 enzyme; test: Kinetic study of DPP4 inhibition; type: biochemical
How it was run: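 DPP4 inhibition kinetics with fluorogenic substrate H-Gly-Pro-AMC at different substrate-to-enzyme concentration ratios, test compound at four concentrations (0.5, 5, 25 and 50 µM). Double-reciprocal plots of 1/velocity vs 1/[substrate] fitted by weighted least squares, assuming velocity variance is a constant percentage of v. Lineweaver–Burk slopes were replotted against inhibitor concentration, and Ki was taken as the negative X-axis intercept.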

T1 sequence (P27487 whole entry): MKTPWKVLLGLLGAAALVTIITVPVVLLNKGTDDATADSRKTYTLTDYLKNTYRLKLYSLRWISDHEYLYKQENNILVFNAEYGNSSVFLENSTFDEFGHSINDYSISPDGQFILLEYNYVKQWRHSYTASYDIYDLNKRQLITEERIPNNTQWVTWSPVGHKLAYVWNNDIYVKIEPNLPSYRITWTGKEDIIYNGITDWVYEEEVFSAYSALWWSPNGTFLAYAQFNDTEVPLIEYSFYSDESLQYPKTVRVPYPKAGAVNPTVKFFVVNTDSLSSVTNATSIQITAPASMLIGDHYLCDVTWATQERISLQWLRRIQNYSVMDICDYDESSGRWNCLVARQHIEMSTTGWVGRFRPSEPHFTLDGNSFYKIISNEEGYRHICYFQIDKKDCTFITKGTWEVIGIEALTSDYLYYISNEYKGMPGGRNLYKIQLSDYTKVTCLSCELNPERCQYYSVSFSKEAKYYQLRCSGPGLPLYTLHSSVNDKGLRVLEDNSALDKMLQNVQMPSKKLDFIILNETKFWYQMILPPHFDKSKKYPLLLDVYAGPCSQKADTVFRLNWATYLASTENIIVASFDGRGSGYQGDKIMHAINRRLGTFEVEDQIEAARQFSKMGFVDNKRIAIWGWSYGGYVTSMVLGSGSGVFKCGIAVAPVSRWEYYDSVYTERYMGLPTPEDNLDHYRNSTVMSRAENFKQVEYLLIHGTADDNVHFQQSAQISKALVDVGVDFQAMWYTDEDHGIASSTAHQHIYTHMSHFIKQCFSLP

How did the IC50 (NIH/3T3) turn out when `Cn1c(=O)cc(N2CCC(N)CC2)n(Cc2nc3ccccc3c(=O)n2-c2ccccc2)c1=O` [9a, 6-(4-Aminopiperidin-1-yl)-3-methyl-1-((4-oxo-3-phenyl-3,4-dihydroquinazolin-2-yl)methyl)pyrimidine-2,4(1 H,3 H)-dione] was run?
Its IC50 is 88.1 ± 3.22 µM.

`Cn1c(=O)cc(N2CCC(N)CC2)n(Cc2nc3ccccc3c(=O)n2-c2ccc(F)cc2)c1=O` [9b, 6-(4-Aminopiperidin-1-yl)-1-((3-(4-fluorophenyl)-4-oxo-3,4-dihydroquinazolin-2-yl)methyl)-3-methylpyrimidine-2,4(1 H,3 H)-dione] was tested. Which IC50 (NIH/3T3) did it give?
The IC50 was 62.9 ± 1.98 µM.

How did the IC50 (NIH/3T3) turn out when `Cn1c(=O)cc(N2CCC(N)CC2)n(Cc2nc3ccccc3c(=O)n2-c2ccc(Cl)cc2)c1=O` [9c, 6-(4-Aminopiperidin-1-yl)-1-((3-(4-chlorophenyl)-4-oxo-3,4-dihydroquinazolin-2-yl)methyl)-3-methylpyrimidine-2,4(1 H,3 H)-dione] was run?
Its IC50 is 72.2 ± 3.91 µM.

And the inhibition at 20 µM (DPP4 enzyme [1])?
The inhibition at 20 µM was over 50%.

`Cc1ccc(-n2c(Cn3c(N4CCC(N)CC4)cc(=O)n(C)c3=O)nc3ccccc3c2=O)cc1` [9d, 6-(4-Aminopiperidin-1-yl)-3-methyl-1-((4-oxo-3-(p-tolyl)-3,4-dihydroquinazolin-2-yl)methyl)pyrimidine-2,4(1 H,3 H)-dione] was tested. Which IC50 (NIH/3T3) did it give?
The IC50 was 39.3 ± 1.05 µM.

With `Cn1c(=O)cc(N2CCC(N)CC2)n(Cc2nc3ccccc3c(=O)n2-c2cccc(C(F)(F)F)c2)c1=O` [9e, 6-(4-Aminopiperidin-1-yl)-3-methyl-1-((4-oxo-3-(3-(trifluoromethyl)phenyl)-3,4-dihydroquinazolin-2-yl)methyl)pyrimidine-2,4(1 H,3 H)-dione] as the compound, how does the IC50 (NIH/3T3) read?
The IC50 was 81.5 ± 5.94 µM.

For `Cn1c(=O)cc(N2CCC(N)CC2)n(Cc2nc3ccccc3c(=O)n2-c2ccc(F)c(Cl)c2)c1=O` [9f, 6-(4-Aminopiperidin-1-yl)-1-((3-(3-chloro-4-fluorophenyl)-4-oxo-3,4-dihydroquinazolin-2-yl)methyl)-3-methylpyrimidine-2,4(1 H,3 H)-dione], which IC50 (NIH/3T3) is on record?
Its IC50 is 43.4 ± 1.02 µM.

`Cn1c(=O)cc(N2CCC(N)CC2)n(Cc2nc3ccc(Br)cc3c(=O)n2-c2ccccc2)c1=O` [9g, 6-(4-Aminopiperidin-1-yl)-1-((6-bromo-4-oxo-3-phenyl-3,4-dihydroquinazolin-2-yl)methyl)-3-methylpyrimidine-2,4(1 H,3 H)-dione] was tested. Which IC50 (NIH/3T3) did it give?
The IC50 was 102 ± 4.05 µM.

How did the IC50 (NIH/3T3) turn out when `Cn1c(=O)cc(N2CCC(N)CC2)n(Cc2nc3ccc(Br)cc3c(=O)n2-c2ccc(F)cc2)c1=O` [9h, 6-(4-Aminopiperidin-1-yl)-1-((6-bromo-3-(4-fluorophenyl)-4-oxo-3,4-dihydroquinazolin-2-yl)methyl)-3-methylpyrimidine-2,4(1 H,3 H)-dione] was run?
The IC50 was 89.7 ± 3.76 µM.

`Cn1c(=O)cc(N2CCC(N)CC2)n(Cc2nc3ccc(Br)cc3c(=O)n2-c2ccc(Cl)cc2)c1=O` [9i, 6-(4-Aminopiperidin-1-yl)-1-((6-bromo-3-(4-chlorophenyl)-4-oxo-3,4-dihydroquinazolin-2-yl)methyl)-3-methylpyrimidine-2,4(1 H,3 H)-dione] was tested. Which IC50 (NIH/3T3) did it give?
Its IC50 is 76.9 ± 2.58 µM.

And the Ki (DPP4 enzyme [2])?
The Ki was 12 µM.

What about the type of inhibition (DPP4 enzyme [2]; Lineweaver-Burk plot) of the same compound?
The type of inhibition was “competitive”.

Which results are given for `Cn1c(=O)cc(N2CCC(N)CC2)n(Cc2nc3ccc(Br)cc3c(=O)n2-c2ccc(Br)cc2)c1=O` [9j, 6-(4-Aminopiperidin-1-yl)-1-((6-bromo-3-(4-bromophenyl)-4-oxo-3,4-dihydroquinazolin-2-yl)methyl)-3-methylpyrimidine-2,4(1 H,3 H)-dione]?
IC50 (NIH/3T3): 91 ± 1.98 µM; inhibition at 20 µM (DPP4 enzyme [1]): > 50%

For `Cn1c(=O)cc(N2CCC(N)CC2)n(Cc2nc3ccc(Br)cc3c(=O)n2-c2cccc(F)c2)c1=O` [9k, 6-(4-Aminopiperidin-1-yl)-1-((6-bromo-3-(3-fluorophenyl)-4-oxo-3,4-dihydroquinazolin-2-yl)methyl)-3-methylpyrimidine-2,4(1 H,3 H)-dione], which IC50 (NIH/3T3) is on record?
Its IC50 is 68.4 ± 3.01 µM.

Which IC50 (NIH/3T3) does the source give for `Cn1c(=O)cc(N2CCC(N)CC2)n(Cc2nc3ccc(Br)cc3c(=O)n2-c2cccc(Br)c2)c1=O` [9l, 6-(4-Aminopiperidin-1-yl)-1-((6-bromo-3-(3-bromophenyl)-4-oxo-3,4-dihydroquinazolin-2-yl)methyl)-3-methylpyrimidine-2,4(1 H,3 H)-dione] here?
Its IC50 is 78.1 ± 2.95 µM.

`N[C@@H](CC(=O)N1CCn2c(nnc2C(F)(F)F)C1)Cc1cc(F)c(F)cc1F` [Sitagliptin, reference compound] was tested. Which IC50 (NIH/3T3) did it give?
Its IC50 is 111 ± 5.85 µM.
